Results published in ChEMBL document CHEMBL1145502, “Roxithromycin favorably modifies the initial phase of resistance against infection with macrolide-resistant Streptococcus pneumoniae in a murine pneumonia model” (Antimicrob Agents Chemother, 2007).
Values after ≈ are worked out from the molar mass of the structure shown. Active and inactive are the calls of the source. No cut-off for these calls is given here.

Tests used:
Streptococcus pneumoniae [1] = test: Reduction of pneumolysin production in Streptococcus pneumoniae NMU112 lysates at 5 ug/mL after 12 hrs by Western blot relative to control; format: functional, organism-based
Summary of the method: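 NMU112 at 5 × 10⁷ CFU/ml in THY cultured with macrolide at 37°C for 12 h, then whole-cell sonicated lysates run on SDS-PAGE and immunoblotted for pneumolysin. Band densitometry as mean % of drug-free culture; two cultures per dose per experiment, three experiments.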

Streptococcus pneumoniae [2] = test: Antimicrobial activity against drug-resistant Streptococcus pneumoniae NMU112 infected CBA/J mouse assessed as median survival time at 10 mg/kg, po relative to control; format: functional
Summary of the method: (§1)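 Male CBA/J mice, 3-4 weeks old, 28-30 g. Macrolide given by oral gavage in saline for 3 days; RXM, ERY and CLR twice daily at 12-h intervals, AZM once daily. Saline controls. 24 h after the last dose, mice were infected intratracheally with 5 × 10⁴ CFU NMU112 (erm(B)/mef(A)). Kaplan-Meier survival and median survival time, log rank test; 10 mice per group per experiment.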

Streptococcus pneumoniae [3] = test: Inhibition of pneumococcal surface protein A production in Streptococcus pneumoniae NMU112 lysates at 5 ug/mL after 12 hrs by Western blot relative to control; format: functional, organism-based
Summary of the method: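 Strain NMU112 (5 × 10⁷ CFU/ml in THY) cultured 12 h at 37°C with drug. Sonicated whole-cell lysates run on SDS-PAGE and Western blotted; bands measured by densitometry as % of drug-free culture. Two cultures per dose, three experiments (n = 5–6).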

Streptococcus pneumoniae [4] = test: Antimicrobial activity against Streptococcus pneumoniae NMU112 infected in po dosed CBA/J mouse assessed as delaying in development of bacteremia […]; format: functional, organism-based
Streptococcus pneumoniae [5] = test: Antimicrobial activity against Streptococcus pneumoniae NMU112; format: functional
Summary of the method: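 Broth microdilution MIC per NCCLS in Mueller-Hinton broth with 3% lysed horse blood.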

Streptococcus pneumoniae [6] = test: Antimicrobial activity against drug-resistant Streptococcus pneumoniae NMU112 infected CBA/J mouse assessed as median survival time at 5 mg/kg, po relative to control; format: functional; summary of the method: as §1
Streptococcus pneumoniae [7] = test: Antimicrobial activity against Streptococcus pneumoniae NMU605; format: functional
Summary of the method: (§2)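 Broth microdilution MIC (NCCLS method) in Mueller-Hinton broth with 3% lysed horse blood; clinical isolates NMU605 (serotype 3) and NMUP45 (serotype 4).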

Streptococcus pneumoniae [8] = test: Antimicrobial activity against Streptococcus pneumoniae NMUP45; format: functional; summary of the method: as §2

Structure (SMILES)	Activity (Streptococcus pneumoniae [1])	MST (Streptococcus pneumoniae [2]) [days]	Activity (Streptococcus pneumoniae [3])	Activity (Streptococcus pneumoniae [4])	MIC (Streptococcus pneumoniae [5]) [µg/mL]	MST (Streptococcus pneumoniae [6]) [days]	MIC (Streptococcus pneumoniae [7]) [µg/mL]	MIC (Streptococcus pneumoniae [8]) [µg/mL]
CC[C@H]1OC(=O)[C@H](C)[C@@H](O[C@H]2C[C@@](C)(OC)[C@@H](O)[C@H](C)O2)[C@H](C)[C@@H](O[C@@H]2O[C@H](C)C[C@H](N(C)C)[C@H]2O)[C@](C)(O)C[C@@H](C)CN(C)[C@H](C)[C@@H](O)[C@]1(C)O [AZITHROMYCIN]	Active	7.33	Active	Active	≥ 256	5.84	0.125 (≈ 0.167 µM)	
CC[C@H]1OC(=O)[C@H](C)[C@@H](O[C@H]2C[C@@](C)(OC)[C@@H](O)[C@H](C)O2)[C@H](C)[C@@H](O[C@@H]2O[C@H](C)C[C@H](N(C)C)[C@H]2O)[C@](C)(OC)C[C@@H](C)C(=O)[C@H](C)[C@@H](O)[C@]1(C)O [CLARITHROMYCIN]	Active	8.45	Active	Active	≥ 256	6.82	0.03 (≈ 0.0401 µM)	2 (≈ 2.67 µM)
